Screening data as filed in PubChem.
Shown are actives, neighbours in structure and some others; about 2% of the full set was active somewhere.
SIAE primary = human SIAE inhibition, primary screen | SIAE FP-Rh probe binding, fluorescence polarization | inhibition, % at 9.66 µM | 370,000 tested, 0.69% active;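 active = inhibition above a cutoff: mean of compounds within the control limits plus 3 SD of those, cut at about 17% in these data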;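 also: 0% = plate median of compound wells and 100% = probe without SIAE protein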
Target sequence (Q9HAT2 whole entry, looked up): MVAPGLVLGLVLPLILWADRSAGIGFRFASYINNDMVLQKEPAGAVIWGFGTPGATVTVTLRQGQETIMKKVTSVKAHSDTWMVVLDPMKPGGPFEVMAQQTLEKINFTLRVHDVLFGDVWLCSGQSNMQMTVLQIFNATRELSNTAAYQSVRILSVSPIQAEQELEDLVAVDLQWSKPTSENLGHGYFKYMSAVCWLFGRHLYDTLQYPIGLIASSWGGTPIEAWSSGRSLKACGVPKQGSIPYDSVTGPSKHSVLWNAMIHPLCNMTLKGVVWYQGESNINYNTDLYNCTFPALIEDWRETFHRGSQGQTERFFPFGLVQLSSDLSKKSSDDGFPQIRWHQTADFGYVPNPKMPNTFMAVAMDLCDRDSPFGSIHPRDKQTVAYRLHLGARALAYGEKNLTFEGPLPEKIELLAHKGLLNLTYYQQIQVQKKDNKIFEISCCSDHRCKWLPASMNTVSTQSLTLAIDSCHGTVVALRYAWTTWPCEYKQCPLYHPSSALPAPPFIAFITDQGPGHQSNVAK
HTRA1 inhibitor = inhibitors of human serine peptidase HTRA1; Q92743; recombinant HTRA1, FP-rhodamine activity-based probe, fluorescence polarization; inhibition, % at 5.96 µM; 340,000 tested, 0.5% active; in the data active = inhibition above about 36%;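 also: 0% = enzyme with DMSO and 100% = wells lacking enzyme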
TDP2 inh = TDP2 (human) inhibition, absorbance primary screen | O95551 | recombinant TDP2, T5PNP hydrolysis, p-nitrophenol absorbance 415 nm | inhibition, % at 12.8 µM | 370,000 tested, 0.34% active;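 active = inhibition above the mean of all tested compounds plus 3 SD, set per campaign, cut at about 25% in these data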;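 also: 0% = DMSO with enzyme and 100% = buffer with substrate but no TDP2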
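Assay system: recombinant human TDP2 / Reagent: T5PNP substrate at 5 mM, a TopII-DNA adduct mimic / Measured by: epi absorbance from released p-nitrophenol / Evaluation: % inhibition relative to enzyme-containing and enzyme-free wells / Control set: enzyme-free and DMSO wells / Replicates: each compound tested once, singlicate / Schedule: enzyme reaction with compound for 2 h at 37 °C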
PAD4 inh = PAD4 (human) enzyme inhibition; Q9UM07; 330,000 tested, 0.41% active; recombinant PAD4, RCA probe fluorescence polarization; inhibition, % at 6.36 µM;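 active = percent inhibition above a cutoff equal to the mean of all tested compounds plus 3 SD, cut at about 15% in these data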;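 also: 0% = PAD4 with RCA probe and DMSO and 100% = probe without PAD4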
ABHD4 inh = ABHD4 (mouse) inhibition, primary FP screen; Q8VD66; purified mABHD4, FP-Rh probe fluorescence polarization; inhibition, % at 8.92 µM; 370,000 tested, 0.54% active; AID 720543;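 active = inhibition exceeding the mean over every tested compound plus 3 SD, cut at about 30% in these data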;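 also: 0% = plate median of compound wells and 100% = S159A mutant with DMSO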
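Assay system: Wild-type mouse ABHD4 protein | Medium: HEPES pH 7.0 buffer, 150 mM NaCl, 0.01% Pluronic F-127 | Incubation: Enzyme–compound pre-incubation 45 min, then probe 60 min, both 25 °C | Technique: Fluorescence polarization with parallel and perpendicular emission, 525/598 nm | Evaluation: % inhibition of FP-Rh probe binding versus controls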
TCR CD3 inh = inhibitors of human TCR-CD3 interaction; AID 651800; TAMRA-labeled TCR probe fluorescence, biochemical; 360,000 tested, 0.37% active; inhibition, % at 9.4 µM; in the data active = inhibition above about 19%;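 also: recombinant mutant TCR 2C K166C tagged with TAMRA read by polarization; 0% = receptor in buffer alone and 100% = receptor with positive control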
TDP2 inh conf = confirmation of human TDP2 inhibitors | 1,100 tested, 22% active | shares compounds with TDP2 inh | inhibition, % at 12.8 µM | recombinant human TDP2, absorbance read-out; in the data active = inhibition above about 25%;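 also: 0% = vehicle with enzyme and 100% = no enzyme buffer only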
Numbers without * were called inactive; x = no result shown.

SMILES	SIAE primary	HTRA1 inhibitor	TDP2 inh	PAD4 inh	ABHD4 inh	TCR CD3 inh	TDP2 inh conf
Cc1cc2oc(C(=O)NCCc3ccc(S(N)(=O)=O)cc3)c(C)c2cc1C	-48	-36	30*	-8	-40	1	3
CC(=O)Nc1ccc(C2=NN(C)C(=NCc3ccccc3)SC2)cc1	-1	-3	29*	2	6	5	5
O=C(NCCCN1CCCC1=O)c1ccc([N+](=O)[O-])s1	-2	2	-20	4	-7	-11	x
COc1ccc(-n2c(NC(=O)c3ccco3)c(C#N)c3nc4ccccc4nc32)cc1	1	-2	60*	10	9	2	67*
O=C(Cn1nnc(-c2ccccc2)n1)N/N=C/c1cc([N+](=O)[O-])ccc1O	0	7	6	2	4	16	x
O=C(NCc1ccco1)C1CCN(S(=O)(=O)c2ccccc2C(F)(F)F)CC1	0	-1	-10	-1	-1	-3	x
Cc1cc(C)c(NC(=O)CSc2nnc(CN3CCOCC3)n2C)c(C)c1	-1	1	26*	0	-7	3	9
Oc1cncc(Cc2ccccc2)c1	3	8	25*	-1	1	1	-13
Cc1ccc(C(=O)N2CCN(c3ccc(NC(=O)c4cc(C)cc(C)c4)cc3)CC2)cc1	4	-3	4	x	1	4	x
COc1cccc(NC2c3ccccc3C(=O)N2Cc2ccccc2Cl)c1 (centres undefined)	-2	-31	-17	-1	-14	-5	x
CC(=O)c1ccc(OCCCC(=O)Nc2nnc(C3CC3)s2)cc1	1	1	0	3	2	-1	x
Cc1[nH]n(-c2ccccc2)c(=O)c1/C=N/O	16	-1	15	-6	4	-4	x
Cc1ccc(N(C(=O)c2ccc(S(=O)(=O)N3CCCC3)cc2)C2C=CS(=O)(=O)C2)cc1 (centres undefined)	-3	-1	-20	-4	-3	-8	x
COc1ccc(-c2c(Sc3ccccc3)c3cc(-c4ccc(OC)c(F)c4)ccc3n2C)cc1	-9	x	11	x	-3	-3	x
CCCCN(C(C)=O)C1CC(=O)N(c2ccc(OCCC)cc2)C1=O (centres undefined)	-6	0	29*	0	0	3	-5
COc1cccc(C2/C(=C(\O)c3ccc4c(c3)OCCO4)C(=O)C(=O)N2CC2CCCO2)c1 (centres undefined)	4	9	35*	x	11	0	3
Cc1ccc(S(=O)(=O)N(C)CC(=O)Nc2cccc(C)n2)cc1	1	-2	80*	-1	4	2	7
COc1ccc(-c2csc3ncnc(N4CCN(S(=O)(=O)c5cccc(C(F)(F)F)c5)CC4)c23)cc1	-1	2	25*	1	3	-3	1
CCN1CCN(C2=C(NS(=O)(=O)c3ccc(Br)cc3)C(=O)c3ccccc3C2=O)CC1	9	6	28*	9	6	0	23
COc1ccc2nc(NC(=O)CN3C(=O)NC4(CCCC4)C3=O)sc2c1	4	-2	63*	-5	4	-3	0
O=C1CCC/C1=C/Nc1ccc(Cl)cc1	-3	6	-2	1	-2	-6	x
CCOc1ccc(NC(=O)CN(C)C(=O)c2ccccc2OCc2c(C)noc2C)cc1OCC	8	4	26*	-2	6	-7	10
COCC(=O)N/N=C/c1c(C)[nH]n(-c2ccccc2)c1=O	4	x	32*	-10	-3	-2	2
CCC(C)N1CCN(S(=O)(=O)c2ccc3ccccc3c2)CC1 (centres undefined)	-1	-6	32*	-2	2	4	6
CCOc1ccc(-c2cc(C(=O)OC)c3n(c2=O)CCC3)cc1	1	x	11	x	1	x	x
SMILES	SIAE primary	HTRA1 inhibitor	TDP2 inh	PAD4 inh	ABHD4 inh	TCR CD3 inh	TDP2 inh conf
COc1ccc(NC(=O)c2ccc(-n3c(C)ccc3C)cc2)c(OC)c1	6	-3	30*	0	1	-2	-9
Cc1cc(-c2ccc(C)c(S(=O)(=O)NCc3ccc(OC(C)C)cc3)c2)on1	-7	-19	32*	-4	-3	2	0
COc1ccc(NC(=O)c2ccc(=O)oc2)cc1	2	-6	5	-3	5	7	x
COC(=O)[C@]1(C)N[C@H](CN(C)C(=O)Nc2ccc(OC)cc2)[C@@H]2C(=O)N(C)C(=O)[C@@H]21	6	6	48*	-3	3	11	6
CCc1nc(C(N)=O)c2[nH]c(=O)n(-c3ccccc3F)c2n1	10	6	9	2	4	9	x
CC(=O)Nc1ccc(NCN2C(=O)C3C4CCC(C4)C3C2=O)cc1 (centres undefined)	11	-4	32*	1	6	10	8
CC(=O)c1cc(OC(=O)N2CCOCC2)ccc1OC(=O)N1CCOCC1	4	6	75*	0	-8	-2	-16
Cc1c(CNCCC2=CCCCC2)c(C(=O)O)c(C)n1Cc1ccccc1	2	4	-1	1	-3	-6	x
Cc1ccc(-n2nc3c(=O)n(CCCC(=O)NCc4ccc(C)o4)nc(C)c3c2C)cc1	-2	-4	25*	2	1	0	0
O=C(CCc1nc(-c2ccc(Cl)cc2)no1)OCc1ccc(Br)cc1	-2	-6	40*	2	13	4	4
CCCCn1c(N)c(N(CCOC)C(=O)C2CC(=O)N(c3cccc(SC)c3)C2)c(=O)[nH]c1=O (centres undefined)	1	-1	-8	4	-2	8	x
Cc1ccc(-c2nn(-c3ccccc3)cc2CO)cc1	-7	-14	10	-3	-5	-4	x
Cc1nc(NCC2CCCO2)c2nnn(Cc3c(F)cccc3Cl)c2n1 (centres undefined)	4	-2	-7	4	-5	2	x
C=CCn1c(N)c(C(=O)NCC2CCCO2)c2nc3ccccc3nc21 (centres undefined)	-4	2	35*	12	-2	-1	-8
Cc1cc2cc(CNC(=O)CCC(=O)O)ccc2n1C	-5	5	-14	4	11	10	x
CC12CN3CCN(CC(C3)/C1=N\N=C1/C3CN4CCN(C3)CC1(C)C4)C2	2	1	5	-2	1	-3	x
Nc1ccc(-c2nc3ccccc3[nH]2)cc1	9	0	-5	2	7	3	x
OC(CNCc1ccc(Cl)cc1)COc1ccccc1 (centres undefined)	13	2	25*	1	12	5	-2
CC(C)c1ccc(CN(C)C(=O)c2ccc(S(=O)(=O)NCc3ccco3)cc2)cc1	3	-7	3	-1	-9	-5	x
N/C(=N\OC(=O)c1ccccc1Cl)c1cccc([N+](=O)[O-])c1	5	2	9	0	0	4	x
COc1ccc(C(=O)NNC(=O)CSc2nc3c(c(=O)n(C)c(=O)n3C)n2C)cc1	-2	-1	25*	-7	-1	-6	7
CC(C)COc1cccc(C(=O)NC2(C)CCS(=O)(=O)C2)c1 (centres undefined)	6	1	-2	-2	9	4	x
